Results as given in ChEMBL document CHEMBL4627282, “Synthesis of guggulsterone derivatives as potential anti-austerity agents against PANC-1 human pancreatic cancer cells” (Bioorg Med Chem Lett, 2020).
Activity calls are given as the source filed them. The rule behind the calls is not given here.

Key:
[1] = system: PANC-1; assay: Anti-austerity activity against human PANC1 cells assessed as cell killing incubated in nutrient deprived medium; type: functional
Method in brief: (§1)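 PANC-1 cells were exposed to a concentration series in nutrient-deprived medium (NDM; no glucose, amino acids or serum) and, in parallel, in complete DMEM. Survival was plotted against log concentration, and PC50, the concentration preferentially cytotoxic under starvation, was read from the curve.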

[2] = system: PANC-1; assay: Cytotoxicity against human PANC1 cells incubated in normal DMEM medium; type: cell-based; method in brief: as §1
[3] = system: PANC-1; assay: Induction of cell death in human PANC1 cells assessed as rounded cell morphology at 3 uM incubated for 24 hrs in nutrient deprived medium by ethidium bromide and acridine orange dye based phase contrast microscopy; type: functional
Method in brief: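 PANC-1 cells were held in NDM for 24 h with compound, alongside untreated controls, then double-stained with acridine orange and ethidium bromide. Imaging was in fluorescence (green AO marks live cells, red EB marks dead or dying cells) and in phase-contrast mode to assess morphology.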

[4] = system: PANC-1; assay: Induction of cell death in human PANC1 cells assessed as cell shrinkage at 3 uM incubated in nutrient deprived medium measured every 10 mins […] by live cell imaging analysis; type: functional, cell-based
Method in brief: (§2)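 Cells were treated in NDM in a stage-top incubator at 37 °C under 5% CO2. Phase-contrast images were captured every 10 min for 24 h on a digital imaging system with a 10× objective. Cell mobility, shrinkage, swelling and leakage of cytoplasm were scored from the time-lapse record.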

[5] = system: PANC-1; assay: Induction of cell death in human PANC1 cells assessed as swelling of cells at 3 uM incubated in nutrient deprived medium measured every 10 mins for […] by live cell imaging analysis; type: functional, cell-based; method in brief: as §2
[6] = system: PANC-1; assay: Inhibition of cell migration in human PANC1 cells at 3 uM incubated in nutrient deprived medium measured every 10 mins for 24 hrs by live cell imaging analysis; type: functional, cell-based; method in brief: as §2
[7] = system: PANC-1; assay: Selectivity index, ratio of IC50 for human PANC1 cells incubated in normal DMEM medium to PC50 for human PANC1 cells incubated in nutrient-deprived medium
[8] = system: PANC-1; assay: Induction of cell death in human PANC1 cells assessed as leakage of cytoplasmic content at 3 uM incubated in nutrient deprived medium measured every 10 mins for […] by live cell imaging analysis; type: functional, cell-based; method in brief: as §2
[9] = system: PANC-1; assay: Inhibition of colony formation in human PANC1 cells incubated for 10 days in DMEM by crystal violet staining based assay
[10] = system: PANC-1; assay: Inhibition of colony formation in human PANC1 cells at 1.25 uM incubated for 10 days in DMEM by crystal violet staining based assay; conditions: PANC-1, 240 h
[11] = system: PANC-1; assay: Induction of cell death in human PANC1 cells assessed as rounded cell morphology at 5 uM incubated for 24 hrs in nutrient deprived medium by ethidium bromide and acridine orange dye based phase contrast microscopy; type: functional
Method in brief: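 PANC-1 cells treated in NDM for 24 h, then double-stained with ethidium bromide and acridine orange. They were imaged in fluorescence (green for live, red for dead or dying) and phase-contrast modes on a digital microscope, and morphology was judged against untreated controls.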

[12] = system: PANC-1; assay: Induction of cell death in human PANC1 cells assessed as leakage of cytoplasmic content at 5 uM incubated in nutrient deprived medium measured every 10 mins for 12 hrs by live cell imaging analysis; type: functional, cell-based
[13] = system: PANC-1; assay: Induction of cell death in human PANC1 cells assessed as swelling of cells at 5 uM incubated in nutrient deprived medium measured every 10 mins for 12 hrs by live cell imaging analysis; type: functional, cell-based
[14] = system: PANC-1; assay: Inhibition of colony formation in human PANC1 cells at 50 uM incubated for 10 days in nutrient deprived medium by crystal violet staining based assay; type: functional, cell-based
[15] = system: PANC-1; assay: Induction of cell death in human PANC1 cells assessed as cell shrinkage at 5 uM incubated in nutrient deprived medium measured every 10 mins for 12 hrs by live cell imaging analysis; type: functional, cell-based
[16] = system: PANC-1; assay: Inhibition of cell migration in human PANC1 cells at 5 uM incubated in nutrient deprived medium measured every 10 mins for 24 hrs by live cell imaging analysis; type: functional, cell-based

Row | Structure (SMILES) | PC50 [1] | IC50 [2] | further results
1 | CCC/C=C1\C(=O)C[C@H]2[C@@H]3CCC4=CC(=O)CC[C@]4(C)[C@H]3CC[C@]12C | 18 µM | > 100 µM | 
2 | C/C=C1/C(=O)C[C@H]2[C@@H]3CCC4=CC(=O)CC[C@]4(C)[C@H]3CC[C@]12C [E-GUGGULSTERONE] | 42 µM | > 100 µM | 
3 | CC[C@H]1C(=O)C[C@H]2[C@@H]3CC[C@H]4CC(=O)CC[C@]4(C)[C@H]3CC[C@]12C | 18 µM | > 100 µM | 
4 | C/C=C1/C(=O)C[C@H]2[C@@H]3CC[C@H]4CC(=O)CC[C@]4(C)[C@H]3CC[C@]12C | >100 µM | > 100 µM | 
5 | CC/C=C1\C(=O)C[C@H]2[C@@H]3CCC4=CC(=O)CC[C@]4(C)[C@H]3CC[C@]12C | 17 µM | > 100 µM | 
6 | COCCC/C=C1/C(=O)C[C@H]2[C@@H]3CCC4=CC(=O)CC[C@]4(C)[C@H]3CC[C@]12C | 52 µM | > 100 µM | 
7 | COc1cc(C[C@H]2C(=O)OC[C@@H]2Cc2ccc(OC)c(OC)c2)ccc1O [ARCTIGENIN] | 0.8 µM |  | 
8 | C=C1C(=O)C[C@H]2[C@@H]3CCC4=CC(=O)CC[C@]4(C)[C@H]3CC[C@]12C | 1.6 µM | 11 µM | Activity [3]: Active; Activity [4]: Active; Activity [5]: Active; Activity [1]: Dose-dependent effect; inhibition [6]: Active; Ratio [7]: 6.5; Activity [8]: Active; inhibition [9]: Dose-dependent effect; inhibition at 1.25 µM [10]: 100%
9 | CC/C=C1/C(=O)C[C@H]2[C@@H]3CCC4=CC(=O)CC[C@]4(C)[C@H]3CC[C@]12C | 50 µM | > 100 µM | 
10 | CC=C1CC[C@H]2[C@@H]3CCC4=CC(=O)CC[C@]4(C)[C@H]3CC[C@]12C (mixture of isomers) |  | > 100 µM | Activity [11]: Active; Activity [12]: Active; Activity [13]: Active; Activity [1]: Dose-dependent effect; inhibition [14]: Active; Ratio [7]: 34; inhibition [9]: Dose-dependent effect; Activity [15]: Active; inhibition [16]: Active
11 | CCC/C=C1/C(=O)C[C@H]2[C@@H]3CCC4=CC(=O)CC[C@]4(C)[C@H]3CC[C@]12C | 14 µM | > 100 µM | 
12 | C/C=C1\C(=O)C[C@H]2[C@@H]3CCC4=CC(=O)CC[C@]4(C)[C@H]3CC[C@]12C [GUGGULSTERONE] | 37 µM | 42 µM | 
